Measurements from different studies.
Each line is one published result; the experiments were not run side by side.
Target: Dual specificity mitogen-activated protein kinase kinase 2 (MAP2K2, Homo sapiens, UniProt P36507)

| Structure (SMILES) | effect on | method | tested at | remaining binding [%] |
| --- | --- | --- | --- | --- |
| Cc1c(NC(=O)c2cc(C(N)=O)nc3cc(F)ccc23)c(C(F)(F)F)nn1Cc1ccc(C(C)(C)C)cc1 | cell-free assay | competition with immobilised ligand | 1 µM | 100 |
| c1cncc(-c2cccc(Nc3nccc(NC4CCCCC4)n3)c2)c1 | binding | competition with immobilised ligand | 10 µM | 83 |
| O=C(c1ccc(Nc2ncc(Cl)c(-c3ccc(Cl)s3)n2)cc1)N1CCC(N2CCCC2)CC1 | binding | competition with immobilised ligand | 1 µM | 15 |
| FC(F)(F)Oc1cccc(-c2cnc3ccc(-c4ccncc4)nn23)c1 | cell-free assay | competition with immobilised ligand | 5 µM | 72 |
| C=CC(=O)N1CCC(C(=O)NCC(=O)N2CCN(c3nc(-c4cnc(N)nc4C(F)F)nc(N4CCOCC4)n3)CC2)CC1 | binding | competition with immobilised ligand | 1 µM | 59 |
| CC1CCCN1c1nccc(-c2cnn3ncccc23)n1 (stereo not drawn) | binding | – | 1 µM | 96 |
| O=C(NS(=O)(=O)c1ccc(NCC2CCOCC2)c([N+](=O)[O-])c1)c1ccc(N2CCN(Cc3ccc(C(F)(F)F)cc3-c3ccc(Cl)cc3)CC2)cc1Oc1cnc2[nH]ccc2c1 | cell-free assay | competition with immobilised ligand | 1 µM | 100 |
| O=C(NCC1CCOCC1)c1n[nH]cc1NC(=O)c1c(F)cccc1F | binding | competition with immobilised ligand | 1 µM | 100 |
| N[C@@H]1CCN(c2nccc(-c3cnn4ncccc34)n2)C1 | binding | – | 1 µM | 84 |
| O=C(c1ccc(Nc2nccc(-c3cc4ccccc4s3)n2)cc1)N1CCC(N2CCCC2)CC1 | binding | competition with immobilised ligand | 1 µM | 60 |
| CC(=O)Nc1c(C(C)=O)c(=O)n(C)c2nc(-c3ccc(Cl)cc3Cl)c(-c3ccc(Cl)cc3)cc12 | cell-free assay | competition with immobilised ligand | 1 µM | 100 |
| F[C@@H]1CCN(c2nccc(-c3cnn4ncccc34)n2)C1 | binding | – | 1 µM | 88 |
| CC(=O)c1c(NS(C)(=O)=O)c2cc(-c3ccc(Cl)cc3)c(-c3ccc(Cl)cc3Cl)nc2n(C)c1=O | cell-free assay | competition with immobilised ligand | 1 µM | 100 |
| O=C(NCCCN1CCOCC1)c1ccc(Nc2nccc(-c3cc4ccccc4s3)n2)cc1 | binding | competition with immobilised ligand | 1 µM | 79 |
| C[C@@H]1CN(c2ccc3ncc(-c4ccc5[nH]nc(C6CC6)c5c4)n3n2)C[C@H](C)O1 | binding | competition with immobilised ligand | 0.5 µM | 100 |
| C[C@@]1(Cc2ccc(C#N)cc2)C(=O)N(c2cc(Cl)cc(Cl)c2)c2ncc(C(=O)NC3(c4nc(C5CCC5)no4)CC3)n21 | cell-free assay | competition with immobilised ligand | 1 µM | 99 |
| Cc1cnn2ncc(-c3ccnc(N(C)C)n3)c2c1 | binding | – | 1 µM | 100 |
| COc1cnc(Nc2cccc(S(N)(=O)=O)c2)nc1N1CCN(c2ccccc2)CC1 | binding | competition with immobilised ligand | 1 µM | 83 |
| C[C@H]1CCN(c2nccc(-c3cnn4ncccc34)n2)C1 | binding | – | 1 µM | 100 |
| CC(C)(C)c1ccc(-c2nc(CBr)nn2-c2cccc(O)c2)cc1 | cell-free assay | competition with immobilised ligand | 10 µM | 90 |
| C[C@@H]1CN(c2cc(-c3n[nH]c4ccc(OC5(C)CC5)cc34)ncn2)C[C@H](C)O1 | cell-free assay | competition with immobilised ligand | 0.1 µM | 85 |
| CN(c1nccc(-c2cnn3ncccc23)n1)C1CC1 | binding | – | 1 µM | 100 |
| O=C(O)[C@@H]1[C@@H](Cn2nnc3ccccc3c2=O)CC[C@H]1C(=O)c1ccc(OCCC2CCOCC2)cc1 | cell-free assay | competition with immobilised ligand | 1 µM | 100 |
| COc1cnc(Nc2cccc(S(N)(=O)=O)c2)nc1N1CCN(c2ccccc2)C(=O)C1 | binding | competition with immobilised ligand | 1 µM | 94 |
